The subject of assay [1] is Saccharomyces cerevisiae. The assay is described as follows: Antimicrobial activity against Saccharomyces cerevisiae ATCC 9763 up to 100 ug/ml after 48 hrs by two-fold broth dilution method. The format is functional, organism-based. The gist of the method: (§1)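 Fungi (yeasts C. tropicalis and S. cerevisiae, mould A. niger) grown in Sabouraud dextrose broth. Inoculum was 1·10³ fungi/mL. Compounds were dissolved in DMSO, which was also loaded as the negative control. Incubation was 30 °C for 48 h. The broth dilution method followed NCCLS reference methods for yeasts and filamentous fungi.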
(Dilution methods test growth across graded concentrations, often in twofold steps.)

In the next assay the test system is Bacillus spizizenii. The assay can be described thus: Antimicrobial activity against Bacillus subtilis ATCC 6633 after 24 hrs by two-fold broth dilution method. In kind it is functional. The note with it: ATCC 6633, 24 h. Put shortly:
(§2)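 Bacteria were cultivated on Mueller Hinton medium and inoculated at 5·10⁵ bacteria/mL. Compounds were dissolved in DMSO, with DMSO loaded as the negative control. Samples were incubated at 37 °C for 24 h. The dilution susceptibility method followed the NCCLS standard for aerobically growing bacteria.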

Assay [2] concerns Aspergillus niger. The assay is described as follows: Antimicrobial activity against Aspergillus niger ATCC 6275 up to 100 ug/ml after 48 hrs by two-fold broth dilution method. In kind it is functional, organism-based. Put shortly: as §1
The test system of a further assay is Escherichia coli. The assay can be described thus: Antimicrobial activity against Escherichia coli ATCC 8739 after 24 hrs by two-fold broth dilution method. In kind it is functional. The note with it: ATCC 8739, 24 h. Put shortly:
as §2

A further assay has as its system Staphylococcus aureus. The assay can be described thus: Antimicrobial activity against Staphylococcus aureus ATCC 6538 after 24 hrs by two-fold broth dilution method. In kind it is functional. The conditions noted are these: ATCC 6538, 24 h. The gist of the method: as §2
The next assay relates to Haemophilus influenzae. The assay can be described thus: Antimicrobial activity against Haemophilus influenzae ATCC 19418 after 24 hrs by two-fold broth dilution method. The format is functional. The note with it: ATCC 19418, 24 h. The gist of the method:
as §2

In assay [3] the test system is Candida tropicalis. The assay can be described thus: Antimicrobial activity against Candida tropicalis ATCC 1369 up to 100 ug/ml after 48 hrs by two-fold broth dilution method. The format is functional, organism-based. The gist of the method:
as §1

Assay [4] concerns Saccharomyces cerevisiae. The assay can be described thus: microbe, parasite or virus in culture. The note with it: ATCC 9763, 48 h.
Assay [5] relates to Candida tropicalis. The assay can be described thus: Antimicrobial activity against Candida tropicalis ATCC 1369 after 48 hrs by two-fold broth dilution method. The format is functional. The conditions noted are these: ATCC 1369, 48 h. Put shortly:
as §1

Assay [6] concerns Aspergillus niger. The assay can be described thus: Antimicrobial activity against Aspergillus niger ATCC 6275 after 48 hrs by two-fold broth dilution method. In kind it is functional. The note with it: ATCC 6275, 48 h. The gist of the method: as §1

≈ marks a conversion by molar mass, not a printed value. Calls of active or inactive are those of the source. No cut-off for these calls is given here.

On to `COc1ccc(-c2c(F)cc3c(=O)c(C(=O)O)cn(C4CC4)c3c2[N+](=O)[O-])cc1`, for which the result with Saccharomyces cerevisiae [1], in the assay with Aspergillus niger [2] and in the assay with Candida tropicalis [3] was inactive. Besides, the MIC came to 30 ng/mL (≈ 0.0753 µM) with Bacillus spizizenii, 25000 ng/mL (≈ 62.8 µM) against Escherichia coli, 150 ng/mL (≈ 0.377 µM) against Staphylococcus aureus and 150 ng/mL (≈ 0.377 µM) in the assay on Haemophilus influenzae.

On to `COc1c(C)cc(-c2c(F)cc3c(=O)c(C(=O)O)cn(C4CC4)c3c2[N+](=O)[O-])cc1C`, for which the outcome with Saccharomyces cerevisiae [1], in the assay on Aspergillus niger [2] and in the assay with Candida tropicalis [3] was inactive. Also, the MIC against Bacillus spizizenii worked out at 0.07 ng/mL (≈ 0.000164 µM); in the assay on Escherichia coli it was 25000 ng/mL (≈ 58.6 µM); in the assay on Staphylococcus aureus, 3 ng/mL (≈ 0.00704 µM); with Haemophilus influenzae it was 15 ng/mL (≈ 0.0352 µM).

For the compound `O=C(O)c1cn(C2CC2)c2c([N+](=O)[O-])c(-c3ccccc3)c(F)cc2c1=O`, the result with Saccharomyces cerevisiae [1], in the assay with Aspergillus niger [2] and in the assay on Candida tropicalis [3] was inactive. Moreover, the MIC in the assay on Bacillus spizizenii is 15 ng/mL (≈ 0.0407 µM); with Escherichia coli, 3000 ng/mL (≈ 8.15 µM); in the assay on Staphylococcus aureus, 150 ng/mL (≈ 0.407 µM); in the assay on Haemophilus influenzae, 150 ng/mL (≈ 0.407 µM).

Consider `O=C(O)c1cn(C2CC2)c2c([N+](=O)[O-])c(-c3ccc(F)cc3)c(F)cc2c1=O`, for which the result with Saccharomyces cerevisiae [1], in the assay on Aspergillus niger [2] and with Candida tropicalis [3] was inactive. The MIC in the assay on Bacillus spizizenii was 15 ng/mL (≈ 0.0388 µM); against Escherichia coli it was 3000 ng/mL (≈ 7.77 µM); in the assay with Staphylococcus aureus, 150 ng/mL (≈ 0.388 µM); in the assay with Haemophilus influenzae, 70 ng/mL (≈ 0.181 µM).

Regarding `Cc1ccc(-c2c(F)cc3c(=O)c(C(=O)O)cn(C4CC4)c3c2[N+](=O)[O-])cc1`, the outcome in the assay on Saccharomyces cerevisiae [1], with Aspergillus niger [2] and with Candida tropicalis [3] was inactive. Also, the MIC in the assay with Bacillus spizizenii was determined as 15 ng/mL (≈ 0.0392 µM); against Escherichia coli, 3000 ng/mL (≈ 7.85 µM); against Staphylococcus aureus, 150 ng/mL (≈ 0.392 µM); in the assay on Haemophilus influenzae, 30 ng/mL (≈ 0.0785 µM).

`Clc1ccc(COC(Cn2ccnc2)c2ccc(Cl)cc2Cl)c(Cl)c1` (stereo unspecified) [MICONAZOLE]: the outcome in the assay with Saccharomyces cerevisiae [1], with Aspergillus niger [2] and in the assay on Candida tropicalis [3] was inactive. Besides, the figures for the MIC with Saccharomyces cerevisiae [4], with Candida tropicalis [5] and with Aspergillus niger [6] were 12000 ng/mL (≈ 28.8 µM), 6000 ng/mL (≈ 14.4 µM) and 3000 ng/mL (≈ 7.21 µM), respectively.
